Active and inactive are the calls of the source. No cut-off for these calls is given here.
How the values were obtained:
[1] = biological target: Mitochondrial complex I (NADH dehydrogenase); assay: Inhibition of mitochondrial ETC complex 1 in human T47D cells assessed as inhibition of 1% O2-induced HIF1 activation incubated for 30 mins prior to 1% O2-challenge measured after 16 hrs by luciferase reporter assay; type: cell-based
Summary of the method: (§1)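 pHRE-luc reporter transfected T47D cells were exposed for 16 h to hypoxia (1% O2) or to chemical hypoxia (10 μM 1,10-phenanthroline) in the presence of compound. The highest concentration tested was 30 μM. Luciferase signal was expressed as % inhibition of the induced control. IC50 and 95% CI came from one representative concentration-response experiment run in triplicate. Cycloheximide at 10 μM served as control.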

T47D [2] = assay: Inhibition of mitochondrial ETC complex 1 in human T47D cells assessed as inhibition of oxygen consumption at 30 uM after 5 to 10 mins by Clarke-type electrode analysis; type: cell-based
Summary of the method: (§2)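 For acute exposure, intact T47D cells received compound at 3, 10 or 30 μM for 5–10 min. Oxygen consumption was then measured with a Clarke-type electrode, with rotenone at 1–100 nM as control. Results are % inhibition of the untreated rate, averaged over two independent experiments with deviation from the average.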

T47D [3] = assay: Antiproliferative activity against human T47D cells at 1 to 10 uM after 48 hrs by SRB assay; type: functional, cell-based
Summary of the method: (§3)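 T47D or MDA-MB-231 breast tumor cells were exposed to 1, 3, 10 and 30 μM for 48 h or 144 h (6 d). For the 6 d exposure, medium was replaced after 3 days with fresh medium containing compound. Stocks were 4 mM in 2-propanol, with final solvent below 0.75%. Viability was measured by sulforhodamine B and expressed as % inhibition of the untreated control: [1−(OD treated/OD control)]×100.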

[4] = biological target: Mitochondrial complex I (NADH dehydrogenase); assay: Inhibition of mitochondrial ETC complex 1 in human T47D cells assessed as inhibition of 1,10-phenanthroline-induced HIF1 activation incubated for 30 mins prior to 1,10-phenanthroline-challenge measured after 16 hrs by luciferase reporter assay; type: cell-based; summary of the method: as §1
T47D [5] = assay: Inhibition of mitochondrial ETC complex 1 in human T47D cells assessed as inhibition of oxygen consumption after 5 to 10 mins by Clarke-type electrode analysis; type: cell-based; summary of the method: as §2
MDA-MB-231 [6] = assay: Antiproliferative activity against human MDA-MB-231 cells at 1 to 10 uM after 48 hrs by SRB assay; type: functional, cell-based; summary of the method: as §3
T47D [7] = assay: Inhibition of mitochondrial ETC complex 1 in human digitonin-permeabalized T47D cells assessed as inhibition of malate/pyruvate-initiated respiration at 10 uM after 2 hrs by Clarke-type electrode analysis; type: cell-based
Summary of the method: (§4)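 T47D cells were pretreated for 2 h with 10 μM compound (rotenone control 0.01 μM), then detached, washed and permeabilized with digitonin. Substrates and inhibitors were added in sequence while O2 uptake was followed by Clarke electrode. Respiration was started with malate/pyruvate (complex I) or succinate (complex II). Antimycin A then blocked complex III, and TMPD/ascorbate re-initiated respiration via complex IV. Rates were normalized to the untreated control.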

T47D [8] = assay: Inhibition of mitochondrial ETC complex 1 in human T47D cells assessed as inhibition of oxygen consumption at 10 uM after 2 hrs by Clarke-type electrode analysis; type: cell-based
Summary of the method: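 T47D cells were pretreated with 10 μM compound, or 0.01 μM rotenone, for 2 h. Cells were then detached and washed, and the oxygen consumption rate was measured with a Clarke-type electrode. Results are % inhibition relative to untreated controls.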

T47D [9] = assay: Inhibition of mitochondrial ETC complex 2 in human digitonin-permeabalized T47D cells assessed as inhibition of succinate-initiated respiration at 10 uM after 2 hrs by Clarke-type electrode analysis; type: cell-based; summary of the method: as §4
T47D [10] = assay: Inhibition of mitochondrial ETC complex 4 in human digitonin-permeabalized T47D cells assessed as inhibition of ascorbate/TMPD-initiated respiration at 10 uM after 2 hrs by Clarke-type electrode analysis in presence of antimycin A; type: cell-based; summary of the method: as §4
T47D [11] = assay: Inhibition of mitochondrial ETC complex 1 in human T47D cells assessed as inhibition of oxygen consumption at 10 uM after 10 mins by Clarke-type electrode analysis; type: cell-based; summary of the method: as §2
T47D [12] = assay: Inhibition of mitochondrial ETC complex 4 in human digitonin-permeabalized T47D cells assessed as inhibition of ascorbate/TMPD-initiated respiration at 30 uM after 2 hrs by Clarke-type electrode analysis in presence of antimycin A; type: cell-based
T47D [13] = assay: Inhibition of mitochondrial ETC complex 2 in human digitonin-permeabalized T47D cells assessed as inhibition of succinate-initiated respiration at 30 uM after 2 hrs by Clarke-type electrode analysis; type: cell-based
T47D [14] = assay: Inhibition of mitochondrial ETC complex 1 in human digitonin-permeabalized T47D cells assessed as inhibition of malate/pyruvate-initiated respiration at 30 uM after 2 hrs by Clarke-type electrode analysis in presence of succinate; type: cell-based
T47D [15] = assay: Inhibition of mitochondrial ETC complex 1 in human digitonin-permeabalized T47D cells assessed as inhibition of malate/pyruvate-initiated respiration at 30 uM after 2 hrs by Clarke-type electrode analysis; type: cell-based
T47D [16] = assay: Inhibition of mitochondrial ETC complex 1 in human digitonin-permeabalized T47D cells assessed as inhibition of malate/pyruvate-initiated respiration at 0.01 uM after 2 hrs by Clarke-type electrode analysis; type: cell-based
Summary of the method: (§5)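 After 2 h pretreatment (rotenone 0.01 μM; test agents 10 μM), cells were detached and permeabilised with digitonin. Additions made in sequence: malate/pyruvate (complex I) or succinate (complex II), antimycin A to block complex III, then TMPD/ascorbate (complex IV) to restart respiration. Clark-electrode O2 consumption slopes were normalised to untreated control.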

T47D [17] = assay: Inhibition of mitochondrial ETC complex 2 in human digitonin-permeabalized T47D cells assessed as inhibition of succinate-initiated respiration at 0.01 uM after 2 hrs by Clarke-type electrode analysis; type: cell-based; summary of the method: as §5
T47D [18] = assay: Inhibition of mitochondrial ETC complex 1 in human T47D cells assessed as inhibition of oxygen consumption at 0.01 uM after 10 mins by Clarke-type electrode analysis; type: cell-based
Summary of the method: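 Intact T47D cells; O2 consumption read on a Clark-type electrode after acute (5–10 min) compound exposure. Value is % inhibition of O2 consumption rate versus untreated control. Rotenone reference tested at 1, 10 and 100 nM. Mean of two independent experiments.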

T47D [19] = assay: Inhibition of mitochondrial ETC complex 4 in human digitonin-permeabalized T47D cells assessed as inhibition of ascorbate/TMPD-initiated respiration at 0.01 uM after 2 hrs by Clarke-type electrode analysis in presence of antimycin A; type: cell-based; summary of the method: as §5
T47D [20] = assay: Inhibition of mitochondrial ETC complex 1 in human T47D cells assessed as inhibition of oxygen consumption at 0.01 uM after 2 hrs by Clarke-type electrode analysis; type: cell-based
Summary of the method: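 T47D cells treated 2 h in culture dishes with compound (10 μM; rotenone 0.01 μM), then detached and washed. O2 consumption measured with a Clark-type electrode. Value is % inhibition versus untreated control.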

MDA-MB-231 [21] = assay: Antiproliferative activity against human MDA-MB-231 cells at 10 uM after 48 hrs by SRB assay; type: functional, cell-based
Summary of the method: (§6)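 Cells exposed 48 h to compounds at 1, 3, 10 and 30 μM (pure compounds from 4 mM 2-propanol stocks, final solvent <0.75%). Viability read by sulforhodamine B staining. Value is % inhibition versus untreated control, [1-(OD treated/OD control)]×100. Cycloheximide 10 μM and rotenone 1 and 10 nM served as controls.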

T47D [22] = assay: Antiproliferative activity against human T47D cells at 10 uM after 48 hrs by SRB assay; type: functional, cell-based; summary of the method: as §6
T47D [23] = assay: Antiproliferative activity against human T47D cells at 1 to 30 uM after 144 hrs by SRB assay; type: functional, cell-based; summary of the method: as §3
MDA-MB-231 [24] = assay: Antiproliferative activity against human MDA-MB-231 cells at 1 to 30 uM after 144 hrs by SRB assay; type: functional, cell-based; summary of the method: as §3
MDA-MB-231 [25] = assay: Antiproliferative activity against human MDA-MB-231 cells at 30 uM after 48 hrs by SRB assay; type: functional, cell-based; summary of the method: as §3
T47D [26] = assay: Antiproliferative activity against human T47D cells at 30 uM after 48 hrs by SRB assay; type: functional, cell-based; summary of the method: as §3

Compound	IC50 [1]	inhibition (T47D [2])	Activity (T47D [3])	IC50 [4]	inhibition (T47D [5])	Activity (MDA-MB-231 [6])	other results
COC(C)(C)[C@H](O)CC/C(C)=C/COc1ccc2ccc(=O)oc2c1	19.3 µM	30%	Active	> 30 µM	Dose-dependent effect	Active	–
C=C(C)[C@H](O)CC/C(C)=C/COc1ccc2ccc(=O)oc2c1	10.4 µM	30%	Active	21.8 µM	Dose-dependent effect	Active	inhibition (T47D [7]): 16%; inhibition (T47D [8]): 31%; inhibition (T47D [9]): 16%; inhibition (T47D [10]): inactive; inhibition (T47D [11]): 27%
C/C(=C\COc1ccc2ccc(=O)oc2c1)CC[C@@H](O)C(C)(C)Cl	16.7 µM	30%	Active	11.1 µM	Dose-dependent effect	Active	inhibition (T47D [12]): inactive; inhibition (T47D [13]): inactive; inhibition (T47D [14]): inactive; inhibition (T47D [15]): Active
COc1cc2ccc(=O)oc2cc1OC/C=C(\C)CCC=C(C)C	17.5 µM	30%	Active	24.2 µM	Dose-dependent effect	Active	–
C=C(C)[C@H]1Cc2c(ccc3c2O[C@@H]2COc4cc(OC)c(OC)cc4[C@@H]2C3=O)O1	–	–	–	–	–	–	inhibition (T47D [16]): 75%; inhibition (T47D [17]): 18%; inhibition (T47D [18]): 21%; inhibition (T47D [19]): inactive; inhibition (T47D [20]): 68%
C[C@@H]1C[C@@H]([C@H](O)CC2CC(=O)NC(=O)C2)C(=O)[C@@H](C)C1	–	–	–	–	–	–	Activity (MDA-MB-231 [21]): Active; Activity (T47D [22]): Active
COc1cc(C[C@H]2CO[C@H](c3ccc(O)c(OC)c3)[C@H]2COC(=O)CC(C)C)ccc1O [(+)-9'-ISOVALEROXYLARICIRESINOL]	9.1 µM	inactive	–	4.9 µM	–	–	–
CC(C)=CCC/C(C)=C/COc1ccc2ccc(=O)oc2c1 [AURAPTENE]	10.2 µM	30%	Active	18.8 µM	Dose-dependent effect	Active	inhibition (T47D [12]): inactive; inhibition (T47D [13]): inactive; inhibition (T47D [14]): inactive; inhibition (T47D [15]): Active
CC(C)=CCOc1ccc(CCNC(=O)/C=C/c2ccccc2)cc1 [DEHYDROMARMELINE]	15.1 µM	70%	–	> 30 µM	–	–	inhibition (T47D [12]): inactive; inhibition (T47D [13]): inactive; inhibition (T47D [14]): inactive; inhibition (T47D [15]): Active
CCCCC/C=C\C/C=C\CCCCCCCC(=O)O[C@H](CC/C(C)=C/COc1ccc2ccc(=O)oc2c1)C(C)(C)O [R-(+)-MARMIN-6'-LINOLEATE]	0.92 µM	25%	Active	2.35 µM	–	Active	inhibition (T47D [7]): 68%; Activity (T47D [23]): Active; inhibition (T47D [8]): 62%; Activity (MDA-MB-231 [24]): Active; inhibition (T47D [9]): 41%; inhibition (T47D [10]): inactive; inhibition (T47D [11]): 6%
CCCCCCCC(=O)O[C@H](CC/C(C)=C/COc1ccc2ccc(=O)oc2c1)C(C)(C)O [R-(+)-MARMIN-6'-OCTANOATE]	3.08 µM	30%	Active	3.71 µM	Dose-dependent effect	Active	Activity (T47D [23]): Active; Activity (MDA-MB-231 [25]): Active; inhibition (T47D [8]): 39%; Activity (MDA-MB-231 [24]): Active; inhibition (T47D [10]): inactive; Activity (T47D [26]): Active; inhibition (T47D [11]): 28%
CCCCCCCCCCCCCCCC(=O)O[C@H](CC/C(C)=C/COc1ccc2ccc(=O)oc2c1)C(C)(C)O [R-(+)-MARMIN-6'-PALMITATE]	> 30 µM	20%	Active	> 30 µM	–	Active	–
CCCCCCCCCCC(=O)O[C@H](CC/C(C)=C/COc1ccc2ccc(=O)oc2c1)C(C)(C)O [R-(+)-MARMIN-6'-UNDECANOATE]	0.87 µM	30%	Active	3.67 µM	Dose-dependent effect	Active	Activity (T47D [23]): Active; Activity (MDA-MB-231 [25]): Active; Activity (MDA-MB-231 [24]): Active; Activity (T47D [26]): Active
C/C(=C\COc1ccc2ccc(=O)oc2c1)CC[C@@H](O)C(C)(C)O [R-(+)-MARMIN]	> 30 µM	20%	Active	> 30 µM	–	Active	–

From ChEMBL document CHEMBL2346643, “Semisynthetic studies identify mitochondria poisons from botanical dietary supplements--geranyloxycoumarins from Aegle marmelos” (Bioorg Med Chem, 2013)
